Assay results from ChEMBL document CHEMBL1765082, “Aminothiazolomorphinans with mixed κ and μ opioid activity” (J Med Chem, 2011).
The source made the active and inactive calls. No cut-off for these calls is given here.

Key:
[1] = biological target: T1, Kappa-type opioid receptor (Homo sapiens, UniProt P41145); experiment: Displacement of [3H]U69593 from human kappa opioid receptor expressed in CHO cells after 60 mins by scintillation counting; assay type: cell-based
Homo sapiens [2] = species on record: Homo sapiens; experiment: Selectivity ratio of Ki for human delta opioid receptor to Ki for human kappa opioid receptor
Mu-type opioid receptor [3] = biological target: T2, Mu-type opioid receptor (Homo sapiens, UniProt P35372); experiment: Displacement of [3H]DAMGO from human mu opioid receptor expressed in CHO cells after 60 mins by scintillation counting; assay type: cell-based
[4] = biological target: Delta-type opioid receptor (Homo sapiens, UniProt P41143); experiment: Displacement of [3H]Naltrindole from human delta opioid receptor expressed in CHO cells after 3 hrs by scintillation counting; assay type: cell-based
Summary of the method: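 Membranes from CHO cells expressing human κ, μ or δ opioid receptor were incubated with 12 compound concentrations and a receptor-selective radioligand at 25 °C in 50 mM Tris-HCl, pH 7.5. […] Nonspecific binding was defined with 10 μM naloxone. Ki reported as mean ± SEM, three experiments in triplicate.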

Homo sapiens [5] = species on record: Homo sapiens; experiment: Selectivity ratio of Ki for human mu opioid receptor to Ki for human kappa opioid receptor
Mu-type opioid receptor [6] = biological target: T2, Mu-type opioid receptor; details: cho
[7] = biological target: T1, Kappa-type opioid receptor; experiment: Antagonist activity at human kappa opioid receptor expressed in CHO cells assessed as […] in U50488-induced [35S]GTPgammaS binding by scintillation counting; assay type: functional, cell-based
[8] = biological target: T1, Kappa-type opioid receptor; experiment: Agonist activity at human kappa opioid receptor expressed in CHO cells assessed as [35S]GTPgammaS binding by scintillation counting; assay type: functional, cell-based
[9] = biological target: T1, Kappa-type opioid receptor; experiment: Agonist activity at human kappa opioid receptor expressed in CHO cells assessed as [35S]GTPgammaS binding by scintillation counting relative to control; assay type: functional, cell-based
Summary of the method: (§1)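 Membranes from CHO cells stably expressing human κ (15 μg protein/tube) or μ (7.5 μg protein/tube) opioid receptor, grown in DMEM with 10% FBS at 37 °C, 5% CO2. Twelve agonist concentrations were incubated 60 min at 30 °C in 50 mM Tris-HCl, 3 mM MgCl2, 100 mM NaCl, 0.2 mM EGTA, pH 7.4, with 3 μM GDP and [35S]GTPγS. Filtration, then scintillation counting. Stimulation expressed as percent over basal; ≥3 experiments in triplicate.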

Mu-type opioid receptor [10] = biological target: T2, Mu-type opioid receptor; experiment: Agonist activity at human mu opioid receptor expressed in CHO cells assessed as [35S]GTPgammaS binding by scintillation counting; assay type: functional, cell-based
Mu-type opioid receptor [11] = biological target: T2, Mu-type opioid receptor; experiment: Antagonist activity at human mu opioid receptor expressed in CHO cells assessed as inhibition of DAMGO-induced [35S]GTPgammaS binding at 10 uM by scintillation counting; assay type: functional, cell-based
Mu-type opioid receptor [12] = biological target: T2, Mu-type opioid receptor; experiment: Agonist activity at human mu opioid receptor expressed in CHO cells assessed as [35S]GTPgammaS binding by scintillation counting relative to control; assay type: functional, cell-based; summary of the method: as §1
Mu-type opioid receptor [13] = biological target: T2, Mu-type opioid receptor

Chain of Delta-type opioid receptor (P41143 whole entry): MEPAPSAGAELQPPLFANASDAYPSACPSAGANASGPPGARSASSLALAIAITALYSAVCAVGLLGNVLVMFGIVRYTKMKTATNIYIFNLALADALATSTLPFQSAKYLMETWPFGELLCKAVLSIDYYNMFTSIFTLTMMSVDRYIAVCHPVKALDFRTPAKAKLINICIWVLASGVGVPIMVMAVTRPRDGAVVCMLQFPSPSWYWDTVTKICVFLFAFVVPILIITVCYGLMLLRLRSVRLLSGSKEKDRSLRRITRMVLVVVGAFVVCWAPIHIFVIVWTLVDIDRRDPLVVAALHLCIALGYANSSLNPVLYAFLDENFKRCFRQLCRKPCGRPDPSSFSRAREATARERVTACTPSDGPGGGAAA
T1 sequence (P41145 whole entry): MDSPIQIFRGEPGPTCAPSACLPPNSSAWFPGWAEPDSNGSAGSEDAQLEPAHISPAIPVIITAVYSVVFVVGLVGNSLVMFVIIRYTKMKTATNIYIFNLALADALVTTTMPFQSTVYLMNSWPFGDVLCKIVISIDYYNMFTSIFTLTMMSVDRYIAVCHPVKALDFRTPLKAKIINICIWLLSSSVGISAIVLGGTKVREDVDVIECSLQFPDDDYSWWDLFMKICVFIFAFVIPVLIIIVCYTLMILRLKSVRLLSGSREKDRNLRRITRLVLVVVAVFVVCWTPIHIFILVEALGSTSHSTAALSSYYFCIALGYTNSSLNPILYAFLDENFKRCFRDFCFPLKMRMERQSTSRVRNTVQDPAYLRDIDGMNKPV
T2 sequence (P35372 whole entry): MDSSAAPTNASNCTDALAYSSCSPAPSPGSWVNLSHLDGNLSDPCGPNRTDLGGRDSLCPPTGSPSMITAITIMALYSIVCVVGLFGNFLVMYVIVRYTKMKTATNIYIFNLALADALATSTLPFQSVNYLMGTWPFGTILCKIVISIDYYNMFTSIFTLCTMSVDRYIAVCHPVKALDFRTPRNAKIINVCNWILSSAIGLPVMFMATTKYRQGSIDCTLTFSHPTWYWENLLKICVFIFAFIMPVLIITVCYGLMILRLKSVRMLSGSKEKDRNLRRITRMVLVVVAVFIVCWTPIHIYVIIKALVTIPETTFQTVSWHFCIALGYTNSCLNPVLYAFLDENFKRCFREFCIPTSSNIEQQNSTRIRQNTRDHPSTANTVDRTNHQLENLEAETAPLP

CCN(C(C)=O)c1nc2cc3c(cc2s1)C[C@@H]1[C@@H]2CCCC[C@]32CCN1CC1CC1
Ki [1]: 13 nM
Ratio Ki (Homo sapiens [2]): 57
Ki (Mu-type opioid receptor [3]): 86 nM
Ki [4]: 740 nM
Ratio Ki (Homo sapiens [5]): 4

CNc1nc2cc3c(cc2s1)C[C@@H]1[C@@H]2CCCC[C@]32CCN1CC1CCC1
Ki [1]: 2.4 nM
Ratio Ki (Homo sapiens [2]): 20
Ki (Mu-type opioid receptor [3]): 1.8 nM
Ki [4]: 47 nM
Ratio Ki (Homo sapiens [5]): 1

CC(=O)Nc1nc2cc3c(cc2s1)C[C@@H]1[C@@H]2CCCC[C@]32CCN1CC1CC1
Ki [1]: 13 nM
Ratio Ki (Homo sapiens [2]): 58
Ki (Mu-type opioid receptor [3]): 57 nM
Ki [4]: 750 nM
Ratio Ki (Homo sapiens [5]): 4

Nc1nc2cc3c(cc2s1)C[C@@H]1[C@@H]2CCCC[C@]32CCN1CC1CC1
IC50 (Mu-type opioid receptor [6]): Not Active
Activity [7]: inactive
Ratio Ki (Homo sapiens [2]): 590
Ratio Ki (Homo sapiens [5]): 30

CNc1nc2cc3c(cc2s1)C[C@@H]1[C@@H]2CCCC[C@]32CCN1CC1CC1
EC50 [8]: 14 nM
IC50 (Mu-type opioid receptor [6]): Not Active
Ki [1]: 0.066 nM
Activity [7]: inactive
Ki (Mu-type opioid receptor [3]): 3 nM
Ki [4]: 25 nM
Emax [9]: 82%
EC50 (Mu-type opioid receptor [10]): 47 nM

Oc1cccc(CNc2nc3cc4c(cc3s2)C[C@@H]2[C@@H]3CCCC[C@]43CCN2CC2CC2)c1
Ki [1]: 3.5 nM
Ratio Ki (Homo sapiens [2]): 8
Ki (Mu-type opioid receptor [3]): 9.9 nM
Ki [4]: 29 nM
Ratio Ki (Homo sapiens [5]): 3

CN(C)c1nc2cc3c(cc2s1)C[C@@H]1[C@@H]2CCCC[C@]32CCN1CC1CC1
EC50 [8]: 46 nM
inhibition (Mu-type opioid receptor [11]): 40%
Ki [1]: 0.45 nM
Activity [7]: inactive
Ratio Ki (Homo sapiens [2]): 140
Ki (Mu-type opioid receptor [3]): 10 nM
Ki [4]: 65 nM
Ratio Ki (Homo sapiens [5]): 22
Emax [9]: 110%
Emax (Mu-type opioid receptor [12]): 57%
EC50 (Mu-type opioid receptor [10]): 140 nM

c1ccc(Nc2nc3cc4c(cc3s2)C[C@@H]2[C@@H]3CCCC[C@]43CCN2CC2CC2)cc1
Ki [1]: 21 nM
Ratio Ki (Homo sapiens [2]): 7
Ki (Mu-type opioid receptor [3]): 180 nM
Ki [4]: 140 nM
Ratio Ki (Homo sapiens [5]): 9

Oc1ccc2c(c1)[C@@]13CCCC[C@H]1[C@@H](C2)N(CC1CC1)CC3
Activity [7]: inactive

Nc1nc2cc3c(cc2s1)C[C@@H]1[C@@H]2CCCC[C@]32CCN1C[C@@H]1CCCO1
EC50 [8]: 14 nM
IC50 (Mu-type opioid receptor [6]): Not Active
Ki [1]: 0.83 nM
Activity [7]: inactive
Ratio Ki (Homo sapiens [2]): 67
Ki (Mu-type opioid receptor [3]): 2.4 nM
Ki [4]: 56 nM
Ratio Ki (Homo sapiens [5]): 3
Emax [9]: 190%
Emax (Mu-type opioid receptor [12]): 120%
EC50 (Mu-type opioid receptor [10]): 71 nM

CCCNc1nc2cc3c(cc2s1)C[C@@H]1[C@@H]2CCCC[C@]32CCN1CCCF
Ki [1]: 5.8 nM
Ratio Ki (Homo sapiens [2]): 21
Ki (Mu-type opioid receptor [3]): 24 nM
Ki [4]: 120 nM
Ratio Ki (Homo sapiens [5]): 4

COc1cccc(CNc2nc3cc4c(cc3s2)C[C@@H]2[C@@H]3CCCC[C@]43CCN2CC2CC2)c1
Ki [1]: 4.8 nM
Ratio Ki (Homo sapiens [2]): 7
Ki (Mu-type opioid receptor [3]): 9.1 nM
Ki [4]: 34 nM
Ratio Ki (Homo sapiens [5]): 2

FC(F)(F)CNc1nc2cc3c(cc2s1)C[C@@H]1[C@@H]2CCCC[C@]32CCN1CC1CC1
EC50 [8]: 120 nM
Ki [1]: 0.84 nM
Activity [7]: inactive
Ratio Ki (Homo sapiens [2]): 210
Ki (Mu-type opioid receptor [3]): 21 nM
Ki [4]: 180 nM
Ratio Ki (Homo sapiens [5]): 25
Emax [9]: 120%

Nc1nc2cc3c(cc2s1)C[C@@H]1[C@@H]2CCCC[C@]32CCN1CCCF
EC50 [8]: 32 nM
inhibition (Mu-type opioid receptor [11]): 40%
Ki [1]: 0.3 nM
Activity [7]: inactive
Ratio Ki (Homo sapiens [2]): 180
Ki (Mu-type opioid receptor [3]): 2.7 nM
Ki [4]: 54 nM
Ratio Ki (Homo sapiens [5]): 9
Emax [9]: 100%
Emax (Mu-type opioid receptor [12]): 65%
EC50 (Mu-type opioid receptor [10]): 130 nM

CNc1nc2cc3c(cc2s1)C[C@@H]1[C@@H]2CCCC[C@]32CCN1CCCF
IC50 (Mu-type opioid receptor [6]): Not Active
Ki [1]: 0.71 nM
Activity [7]: inactive
Ki (Mu-type opioid receptor [3]): 7.4 nM
Ki [4]: 50 nM
Emax [9]: 170%

CCNC(=S)Nc1nc2cc3c(cc2s1)C[C@@H]1[C@@H]2CCCC[C@]32CCN1CC1CC1
Ki [1]: 18 nM
Ratio Ki (Homo sapiens [2]): 8
Ki (Mu-type opioid receptor [3]): 130 nM
Ki [4]: 150 nM
Ratio Ki (Homo sapiens [5]): 7

CN1CC[C@]23CCCC[C@H]2[C@H]1Cc1cc2sc(N)nc2cc13
Ratio Ki (Homo sapiens [2]): 30
Ratio Ki (Homo sapiens [5]): 0.17

CC(=O)Nc1nc2cc3c(cc2s1)C[C@@H]1[C@@H]2CCCC[C@]32CCN1CCCF
Ki [1]: 1.2 nM
Ratio Ki (Homo sapiens [2]): 180
Ki (Mu-type opioid receptor [3]): 15 nM
Ki [4]: 220 nM
Ratio Ki (Homo sapiens [5]): 13

CCNc1nc2cc3c(cc2s1)C[C@@H]1[C@@H]2CCCC[C@]32CCN1CC1CCC1
Ki [1]: 3.7 nM
Ratio Ki (Homo sapiens [2]): 25
Ki (Mu-type opioid receptor [3]): 1.1 nM
Ki [4]: 91 nM
Ratio Ki (Homo sapiens [5]): 0.3

CN(C)c1nc2cc3c(cc2s1)C[C@@H]1[C@@H]2CCCC[C@]32CCN1CCCF
Ki [1]: 11 nM
Ratio Ki (Homo sapiens [2]): 38
Ki (Mu-type opioid receptor [3]): 76 nM
Ki [4]: 420 nM
Ratio Ki (Homo sapiens [5]): 7

CCCNc1nc2cc3c(cc2s1)C[C@@H]1[C@@H]2CCCC[C@]32CCN1CC1CC1
Ki [1]: 1.6 nM
Ratio Ki (Homo sapiens [2]): 49
Ki (Mu-type opioid receptor [3]): 17 nM
Ki [4]: 79 nM
Ratio Ki (Homo sapiens [5]): 11

Nc1nc2cc3c(cc2s1)C[C@@H]1[C@@H]2CCCC[C@]32CCN1CC1CCC1
Activity [7]: inactive
Ratio Ki (Homo sapiens [2]): 290
IC50 (Mu-type opioid receptor [13]): 85 nM
Ratio Ki (Homo sapiens [5]): 9
EC50 (Mu-type opioid receptor [10]): > 1000 nM

CCNc1nc2cc3c(cc2s1)C[C@@H]1[C@@H]2CCCC[C@]32CCN1CCCF
EC50 [8]: 89 nM
IC50 (Mu-type opioid receptor [6]): Not Active
Ki [1]: 0.94 nM
Activity [7]: inactive
Ki (Mu-type opioid receptor [3]): 4 nM
Ki [4]: 76 nM
Emax [9]: 150%
EC50 (Mu-type opioid receptor [10]): 240 nM

CCNc1nc2cc3c(cc2s1)C[C@@H]1[C@@H]2CCCC[C@]32CCN1CC1CC1
IC50 (Mu-type opioid receptor [6]): Not Active
Ki [1]: 0.151 nM
Activity [7]: inactive
Ki (Mu-type opioid receptor [3]): 4.7 nM
Ki [4]: 43 nM
Emax [9]: 190%

c1ccc(Nc2nc3cc4c(cc3s2)C[C@@H]2[C@@H]3CCCC[C@]43CCN2CC2CC2)nc1
Ki [1]: 95 nM
Ki (Mu-type opioid receptor [3]): 610 nM
Ki [4]: > 10000 nM
Ratio Ki (Homo sapiens [5]): 6

c1ccc(CNc2nc3cc4c(cc3s2)C[C@@H]2[C@@H]3CCCC[C@]43CCN2CC2CC2)cc1
Ki [1]: 2.1 nM
Ratio Ki (Homo sapiens [2]): 20
Ki (Mu-type opioid receptor [3]): 10 nM
Ki [4]: 41 nM
Ratio Ki (Homo sapiens [5]): 5

CC(=O)N(C)c1nc2cc3c(cc2s1)C[C@@H]1[C@@H]2CCCC[C@]32CCN1CC1CC1
Ki [1]: 6.9 nM
Ratio Ki (Homo sapiens [2]): 160
Ki (Mu-type opioid receptor [3]): 110 nM
Ki [4]: 1100 nM
Ratio Ki (Homo sapiens [5]): 16

Nc1nc2cc3c(cc2o1)[C@@]12CCCC[C@H]1[C@@H](C3)N(CC1CC1)CC2
Ratio Ki (Homo sapiens [2]): > 192
Ratio Ki (Homo sapiens [5]): 3
